A selection: hits, their analogues and other compounds. The true share with any hit is near 2.4%.
PGC1a acetyl inh: PGC1a acetylation modulation, inhibitor mode; U2OS PGC1a acetylation, AlphaScreen anti-acetyl-lysine; with virally co-expressed GCN5 acetyltransferase; inhibition, % at 15.6 µM; actives 0.17% (n = 350,000); AID 651687;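 active = every replicate shows inhibition of at least 40%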
ARNT TACC3 PPI: ARNT/TACC3 interaction disruption; AID 623870; AlphaScreen His-ARNT PAS-B/GST-TACC3 binding, luminescence; TACC3 fragment carries E629A point mutation; inhibition, % at 9.99 µM; actives 0.66% (n = 390,000); Q9Y6A5;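 active = mean inhibition of replicates at least 50% and at least half of replicates each reaching 50%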
S100A4 MyoIIA: inhibitors of human S100A4 binding to myosin IIA peptide | actives 0.14% (n = 360,000) | P26447 | AID 652163 | S100A4/TAMRA-MyoIIA peptide fluorescence polarization | inhibition, % at 10.7 µM;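 active = mean inhibition of at least 70% across replicates, with every replicate also reaching that level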
Target sequence (P26447 whole entry, looked up): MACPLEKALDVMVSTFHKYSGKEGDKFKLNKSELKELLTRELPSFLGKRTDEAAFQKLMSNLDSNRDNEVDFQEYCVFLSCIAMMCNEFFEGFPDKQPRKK
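Material: S100A4 monomer protein | Medium: HEPES pH 7.2 with CaCl2, KCl, NaCl, DTT, Triton | Reagent: Labelled myosin peptide probe, 5 nM | Doses: One dose per compound | Times: 5 min incubation before reading | Benchmarks: Neutral control DMSO, positive control TFP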
ERAP1 inh: blocks human ERAP1 aminopeptidase activity; inhibition, % at 10.7 µM; Q9NZ08; actives 0.15% (n = 340,000); recombinant ERAP1, Leu-AMC fluorescence, 60 min;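 active = mean replicate inhibition of at least 30%, or all replicates individually reaching that 30% level; inactive = mean below 30% and not every replicate reaching it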
Ecoli rRNA inh: inhibitors of bacterial rRNA selective over humanized ribosomes. actives 1.6% (n = 350,000). AID 720706. E. coli WT GFP vs humanized-ribosome RFP mutants, fluorescence, 24 h; active compounds read low; DMSO median 0, no signal -100. GFP signal change (wild-type ribosome), % (concentration not given with the values);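 active = significant combined selectivity score with lowered wild-type GFP, culture density cut under 30%, mutant RFP and density less affected; inactive = any of these conditions unmet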
CASP6 VEID inh: inhibitors of human caspase-6. purified caspase-6, Z-VEID-R110 cleavage fluorescence. actives 0.53% (n = 350,000). inhibition, % at 12.5 µM. P55212;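 active = mean inhibition across replicates at least about 35%, with every replicate also reaching that limit, limit read from the data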
Target sequence (P55212 24-179 limits assumed): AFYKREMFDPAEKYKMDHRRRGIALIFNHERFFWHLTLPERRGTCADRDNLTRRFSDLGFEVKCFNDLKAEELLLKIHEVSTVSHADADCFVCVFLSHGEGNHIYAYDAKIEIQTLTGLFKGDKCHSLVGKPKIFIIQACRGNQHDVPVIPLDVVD
Target sequence (P55212 194-293 limits assumed): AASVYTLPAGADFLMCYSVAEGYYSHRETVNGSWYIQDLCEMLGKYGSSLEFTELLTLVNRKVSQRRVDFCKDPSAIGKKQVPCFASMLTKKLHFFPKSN
A number is an active result; i = inactive; nt = no result given; + = active, no number.

SMILES	PGC1a acetyl inh	ARNT TACC3 PPI	S100A4 MyoIIA	ERAP1 inh	Ecoli rRNA inh	CASP6 VEID inh
C=C1C(=O)[C@]23C[C@H]1CCC2[C@@]1(C)C(C[C@@H]3O)[C@](C)(C(=O)OC)CC[C@@H]1OC(C)=O (stereo partly drawn)	103.0	nt	i	i	i	i
COc1ccc(NC(=O)N(C)C[C@@H]2Oc3ccc(NC(=O)Nc4ccc(F)cc4)cc3C(=O)N([C@@H](C)CO)C[C@@H]2C)cc1	i	i	i	i	i	i
CCOc1ccccc1-n1nnnc1SCC(=O)NC(=O)Cc1ccccc1	i	i	i	33	i	i
COc1cccc(NC(=S)NC(=O)c2cncc(Br)c2)c1	i	i	i	i	-24	i
O=C(Cc1ccc(Br)cc1)Nc1cccc(S(=O)(=O)N2CCOCC2)c1	i	i	i	i	-30	i
C[C@@H]1CCCCO[C@H](CN(C)S(=O)(=O)c2cccs2)[C@@H](C)CN([C@@H](C)CO)C(=O)c2cc(NS(=O)(=O)c3ccc(F)cc3)ccc2O1	i	i	i	i	i	i
COc1ccc(-n2cccc2/C=C2\C(=N)N3N=C(C(C)C)SC3=NC2=O)cc1	nt	i	i	i	i	i
Cc1nc2ccccn2c1C(=O)NN=C1CCCC1	nt	19.8	i	i	i	i
CN(C)S(=O)(=O)c1cccc(NC(=O)c2cccc(NS(=O)(=O)c3ccccc3)c2)c1	nt	i	i	i	i	i
COc1cc2c(cc1OC)CN(C(=O)c1ccc(S(=O)(=O)N3CCCC3)cc1)CC2	i	i	i	i	i	i
CCOC(=O)c1cnc2c(c(C)nn2C)c1Oc1cc(Cl)cc(Cl)c1	nt	i	i	i	i	i
COCC(=O)Nc1ccc2c(c1)OC[C@H](C)N(C(=O)CC1CC1)C[C@H](C)[C@@H](OC)CN(C)C2=O	i	nt	i	i	i	i
CCN1CCN(c2ccc(S(=O)(=O)N3CCCCC3)cc2NC(=O)/C=C/c2cccc(OC)c2OC)CC1	nt	i	i	i	-20.2	i
O=C(Nc1cccc2cccnc12)c1ccccc1Cl	i	nt	i	i	i	i
COc1ccc2c3c([nH]c2c1)[C@@H](CO)N(C(C)=O)CC31CCN(C(=O)CN2CCOCC2)CC1	i	nt	i	i	i	i
CC(=O)n1cc(/C=N/NC(=O)c2ccc(Cl)cc2)c2ccccc21	i	i	i	i	i	i
C[C@H](CO)N1C[C@H](C)[C@@H](CN(C)C(=O)Nc2ccccc2)Oc2ccc(NS(=O)(=O)c3cccs3)cc2C1=O	i	nt	i	i	i	i
CO[C@@H]1CN(C)C(=O)c2ccc(NS(=O)(=O)c3ccc(F)cc3)cc2OC[C@@H](C)N(C(=O)NC(C)C)C[C@H]1C	i	i	i	i	i	i
COc1ccc2c(c1)CCc1c(C(=O)N(C)c3ccccc3)noc1-2	i	i	i	i	-43	i
COc1cc(O)c2c(c1)oc(=O)c1c3cc(O)c(O)cc3oc21	i	nt	i	i	nt	77
COc1ccc(S(=O)(=O)Nc2ccc3c(c2)C(=O)N([C@@H](C)CO)C[C@H](C)[C@H](CN(C)S(=O)(=O)c2cccs2)OCCCC[C@H](C)O3)cc1	i	i	i	i	i	i
CN(/N=C/Cc1nnnn1-c1ccc(Cl)cc1)c1ccccc1	nt	i	i	i	-22	i
COC(=O)C[C@H]1CC[C@@H]2[C@H](COc3ccc(NC(=O)Nc4cccc(C)c4)cc3C(=O)N2C)O1	i	i	i	i	i	i
CCCc1cc(=O)oc2c(CN(CC)CC)c(O)c(Cl)cc12	i	i	i	189	i	i
NNC(=O)CC1=NNC(=O)C1	i	i	i	i	i	40.0
SMILES	PGC1a acetyl inh	ARNT TACC3 PPI	S100A4 MyoIIA	ERAP1 inh	Ecoli rRNA inh	CASP6 VEID inh
Cc1ccsc1/C=N/n1c(-c2ccccn2)n[nH]c1=S	nt	61	i	i	i	i
C[C@H](CO)N1C[C@H](C)[C@@H](CN(C)Cc2ccc(O)cc2)OCc2ccccc2-c2c(n(C)c3ccccc23)C1=O	i	nt	i	i	i	i
C[C@@H]1CN([C@H](C)CO)C(=O)c2ccccc2-c2ccccc2CO[C@H]1CN(C)C(=O)Nc1ccc2c(c1)OCO2	i	i	i	i	i	i
COc1cccc(-c2ccc3c(c2)[C@@H]2[C@@H](CCN2S(=O)(=O)c2cn(C)cn2)[C@@H](CO)N3)c1	i	+	i	i	i	i
NC1=CC(=O)C(=O)c2ccccc21	nt	18.1	i	i	i	40.9
O=C(C1CCN(c2ccc(N3CCOCC3)nn2)CC1)N1CCc2ccccc2C1	i	i	i	i	i	55.9
Cc1cccc2nc(-c3cccnc3)c(Nc3ccccc3)n12	i	i	i	i	-36	i
CN=C(Nc1ccc(Cl)cc1)c1cccc(C(F)(F)F)c1	i	i	nt	nt	nt	nt
CCCN(C)C[C@@H]1Oc2cc(-c3cccnc3)ccc2S(=O)(=O)N([C@@H](C)CO)C[C@@H]1C	i	i	i	i	i	i
O=C(Nn1cc(C(=O)Nc2ccc(F)cc2F)c2ccccc2c1=O)c1cnccn1	i	65.3	i	i	i	i
CC1CCCCN1C(=O)CN(C)S(=O)(=O)c1cccc2nsnc12 (stereo not drawn)	42	i	i	i	i	i
O=C(Nc1ccc(F)cc1)c1ccc(CSc2ccc(Cl)cc2)o1	i	i	i	i	-31.8	i
CN(C)CC#Cc1ccc([C@H]2[C@H](CO)N3CCCCN(C(=O)C4CCC4)C[C@@H]23)cc1	i	i	i	i	i	i
Cc1ccc(NC(=O)c2[nH]cnc2C(=O)NN)cc1	i	i	i	i	i	i
COC(=O)COc1ccc(Cl)cc1C1Nc2ccccc2C(=O)N1c1ccc(OC)cc1 (stereo not drawn)	i	i	i	i	-25	i
Cn1c(-c2ccccc2)c(CCO)c2ccccc21	i	i	nt	nt	nt	nt
Cc1noc(C)c1NC(=O)Nc1ccc2c(c1)C(=O)N([C@H](C)CO)C[C@H](C)[C@@H](CN(C)C(=O)NC(C)C)OCCCC[C@@H](C)O2	i	nt	i	nt	i	nt
O=C(CNc1ccc(Br)cc1)c1ccc(O)cc1	i	i	i	i	-45	i
CC1(C)Cc2c(sc3nc(-c4ccccc4)n(N)c(=O)c23)CO1	i	i	nt	nt	nt	nt
O=C(C1=C[C@@H](c2ccc3c(c2)OCO3)C[C@@H](OCc2ccc(CO)cc2)O1)N1CCCCCCC1	nt	nt	i	i	nt	i
